# AI-2 QS modul: Vibrio harveyi AI-2 quorum sensing modulators, primary screen, JMH597 strain, luminescence/OD600 ratio; AID 2094, 2009; Vibrio harveyi JMH597 AI-2 luminescence/OD600 ratio, 9 h; stronger effect = lower value; strain lacks LuxN and CqsS sensors; 0 = neutral-control median; 300,000 compounds, 0.4% hits; activity change, % at 7.5 µM; in the data active = activity change below about -75%, passing the limit was not always enough; inconclusive = no clear call, values can overlap the other calls;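 note: luminescence divided by OD600 gain over 9 h not by final OD600 alone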
# T cruzi repl: inhibitors of intracellular T. cruzi growth, primary screen, luminescence, NIH3T3 host cells | 300,000 compounds, 1.4% hits | T. cruzi beta-gal in NIH3T3, 90 h | inhibition, % (concentration not given with the values);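 active = mean inhibition across valid replicates above about 55%, limit read from the data; inconclusive = mean below that limit but half or more replicates reach it; inactive = mean below it, under half of replicates reach it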;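 note: signal also drops with host cell toxicity which is not excluded here; 0% = plate median of DMSO wells and 100% = zero luminescence signal; higher percent means less beta-gal luminescence so fewer parasites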
#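 assay system = mouse NIH/3T3 fibroblasts infected with β-gal-expressing T. cruzi Tulahuen C4 | input = 5,000 NIH/3T3 host cells per well | buffer or medium = DMEM plus 2% FBS | timing = 3 h host attachment, then at least 90 h co-culture | measured by = GalScreen luminescence, 60 min | evaluation = luminescence reflecting intracellular parasite burden, expressed as percent inhibition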
# HIF activator: HIF pathway transcriptional activators, primary screen, cell-based, U2OS HRE-luciferase, luminescence; activation, % at 7.5 µM (by protocol); U2OS HRE-luciferase reporter; normalized: DMSO 0%, desferrioxamine 100%; 300,000 compounds, 0.32% hits;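 active = mean activation of at least 10% of the iron chelator positive control signal, with at least half of replicates also reaching 10%; inconclusive = mean and replicate majority disagree about reaching 10%; inactive = mean and most replicates under 10%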
# ARNT TACC3 PPI: disruptors of ARNT/TACC3 protein interaction, primary screen, biochemical, AlphaScreen, single concentration; Transforming acidic coiled-coil-containing protein 3 (Homo sapiens), Q9Y6A5; AlphaScreen His-ARNT PAS-B/GST-TACC3 binding, luminescence; TACC3 fragment carries E629A point mutation; inhibition, % at 9.99 µM; 390,000 compounds, 0.66% hits;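 active = mean inhibition of replicates at least 50% and at least half of replicates each reaching 50%; inconclusive = half or more replicates reach 50% but mean below 50%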;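 note: 0% = complete ARNT plus TACC3 wells and 100% = ARNT alone without TACC3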
# * marks the source's active call; other numbers are inactive results; ? = inconclusive; / = not tested or not shown; + = active, no number; ! = not active in a repeat. Shown are actives, neighbours in structure and some others; about 2% of the full set was active somewhere.
SMILES,AI-2 QS modul,T cruzi repl,HIF activator,ARNT TACC3 PPI
Cc1ccc(S(=O)(=O)N(C)C[C@@H]2Oc3ccc(NC(=O)Nc4ccccc4)cc3CC(=O)N([C@@H](C)CO)C[C@H]2C)cc1,/,/,/,9
Cc1ccc(S(=O)(=O)N2CCC(C(=O)Nc3ccc(S(=O)(=O)N4CCCC4)cc3)CC2)cc1C,17,74*,0,-6
C[C@H](CO)N1C[C@H](C)[C@H](CN(C)Cc2ccc(C(=O)O)cc2)Oc2ccc(NC(=O)C3CC3)cc2CC1=O,/,/,/,-8
CCC(=O)Nc1ccc2c(c1)C(=O)N(C)C[C@H](OC)[C@H](C)CN[C@@H](C)CO2,/,/,/,-5
COc1ccccc1Nc1ccc2c(O)cc(S(=O)(=O)O)cc2c1,/,/,/,+
O=C(CCC1CCCN(C(=O)c2ccncc2)C1)NCc1ccc(F)c(F)c1 (centres undefined),4,-3,1,-5
Oc1ccc(/C=N/Nc2nc(N3CCCCCC3)nc(N3CCCCCC3)n2)c(O)c1,15,43,0,/
COCCOc1cc(NC(=O)c2sccc2Oc2ccc([N+](=O)[O-])cc2F)c(Cl)cc1Cl,6,37,0,-4
Cc1cccc(NC(=O)CN(C)S(=O)(=O)c2ccc(-c3ccc(=O)[nH]n3)s2)c1C,6,3,0,5
COc1ccc(-c2c[n+]3c(n2-c2ccccc2)SCC3)cc1,16,61*,0,-7
Cc1ccc2nc(NNC(=O)c3ccc(S(=O)(=O)N4CCc5ccccc5C4)cc3)sc2c1,22,71*,99*,8
CO[C@@H]1CC[C@H]2CCN(C)C(=O)[C@@H](C)N(C)C(=O)c3cc(C#N)ccc3OC[C@@H]1O2,/,/,/,1
Cc1cccc(CSc2nc3c(c(-c4cccs4)c2C#N)CN(C)CC3)c1,14,58*,0,7
Oc1cccc(/C=N/NC(=S)NCCN2CCOCC2)c1O,0,13,1,69*
COc1cc(CNC2CCCC2)cc(Cl)c1OCc1ccc(F)cc1,6,33,0,10
Cc1ccc(C(=O)NNC(=S)NC(=O)COc2ccccc2)cc1,-41,-7,/,7
O=C(N/N=C/c1ccc([N+](=O)[O-])o1)c1ccncc1,?,22,-1,/
COc1cc(CN(C)CCc2ccccc2)ccc1OCc1ccccc1,24,63*,1,-2
O=C(NC1CCCC1)C(c1ccncc1)N(CCCN1CCOCC1)C(=O)c1ccc(-c2ccccc2)[nH]1 (centres undefined),33,35,0,0
C[C@@H](NC(=O)[C@@H]1[C@@H](CO)[C@@H]2Cn3c(ccc(-c4ccccc4)c3=O)[C@H]1N2C)c1ccccc1,/,/,/,-11
O=C(Nc1ccc(Nc2ccccc2)cc1)c1ccc(Br)o1,-92*,13,2,8
COc1ccc(N2CCN(c3ccc(N4C(=O)CC(C)C4=O)cc3[N+](=O)[O-])CC2)cc1 (centres undefined),47,10,66*,14
C/C(N)=C(/C#N)C(=O)CSc1nc2cc(Cl)ccc2c(=O)n1-c1ccc(C)cc1,12,18,0,-6
C[C@H](CO)N1C[C@H](C)[C@H](CN(C)S(=O)(=O)c2cn(C)cn2)OCCCC[C@H](C)Oc2ccc(NC(=O)CCC(F)(F)F)cc2C1=O,/,/,/,-3
COc1cc2c(C#N)c(N3CCCC3)nc(N)c2c(N)n1,17,16,0,34*!
SMILES,AI-2 QS modul,T cruzi repl,HIF activator,ARNT TACC3 PPI
C[C@@H]1CN([C@H](C)CO)C(=O)CCCn2cc(nn2)CO[C@@H]1CN(C)Cc1cccc(O)c1,/,/,/,-4
Cc1ccc(C)c(S(=O)(=O)N2CCN(C(=O)CCCc3c[nH]c4ccccc34)CC2)c1,24,64*,-1,-2
CCOC(=O)N1CCN(c2cc(NCCC(=O)O)c3c4c(onc24)-c2ccccc2C3=O)CC1,/,/,/,58*
CO[C@@H]1CN(C)C(=O)c2cc(NS(C)(=O)=O)ccc2OC[C@@H](C)N(C(=O)C2CCC2)C[C@H]1C,/,/,/,-9
CC1CCC/C(=C\Nc2ccc(O)cc2)C1=O (centres undefined),27,7,4,21*
C=CCc1cccc(/C=N/NC(=O)c2ccccc2Br)c1O,11,61*,1,6
CCOC(=O)c1c(-c2cccs2)csc1NC(=O)COC(=O)c1c(C)noc1C,17,17,-1,/
O=[N+]([O-])c1cc(-c2nc3nc4ccccc4nc3n2CCc2ccccc2)cc([N+](=O)[O-])c1,-8,56*,0,-1
CC1CCN(C(=O)/C=C/c2ccc(C(C)(C)C)cc2)CC1,-89*,12,1,/
Cc1nn2c(NCCCN(C)C)c3c(nc2c1-c1ccccc1)CCCC3,28,49,0,1
C[C@H]1CN([C@@H](C)CO)C(=O)c2cc(-c3ccc(F)cc3)cnc2O[C@H]1CN(C)C(=O)c1ccc(F)cc1,/,/,/,-7
Cc1cccc2sc(NNC(=O)c3ccc(S(=O)(=O)N4CC(C)CC(C)C4)cc3)nc12 (centres undefined),102,66*,6,49*
COc1cc2nc(N(CCCN(C)C)C(=O)c3ccc(S(=O)(=O)N4CCc5ccccc5C4)cc3)sc2cc1OC,23,57*,1,7
CCOc1ccc(-n2c(C)cc(C(=O)CCl)c2C)cc1,36,86*,5,5
COc1cccc(CNC(=O)CCC2CCCN(C(=O)CCC(F)(F)F)C2)c1 (centres undefined),40,-3,0,-3
CC1(C)C([N+](=O)[O-])C(c2ccc(Cl)cc2)NC(c2ccc(Cl)cc2)C1[N+](=O)[O-] (centres undefined),6,58*,0,0
O=C(COc1ncnc2cc([N+](=O)[O-])ccc12)NCCc1ccc(Cl)cc1,51,56*,-1,-1
CCOC(=O)/C(=N\Nc1ccccc1Cl)N1CCN(c2ccccc2OC)CC1,12,67*,-1,-2
Cc1ccc(-c2c[n+]3c(n2-c2ccccc2)SCC3)cc1,19,66*,0,-2
CCC(=O)Nc1ccc2c(c1)OC[C@@H](C)N(C(C)=O)C[C@H](C)[C@H](OC)CN(C)C2=O,/,/,/,-5
Cc1c(C(=O)NCC2COc3ccccc3O2)oc2ccc(S(=O)(=O)N3CCOCC3)cc12 (centres undefined),39,8,-1,-5
Cc1ccc(C(CNS(=O)(=O)c2ccc([N+](=O)[O-])cc2)N2CCN(C)CC2)cc1 (centres undefined),18,58*,0,-2
COc1ccccc1/C=C/C(=O)OCCN1CCOCC1,25,-19,0,-1
COc1cccc(-n2c(SCC(=O)N3CCOCC3)nc3c([nH]c4ccccc43)c2=O)c1,16,20,457*,-18
CCS(=O)(=O)c1ccc(O)c(NC(=O)/C=C/c2ccccc2)c1,-91*,-3,1,-1
CC1CCC(C(C)C)C(OC(=O)C[n+]2cc(-c3ccc(Cl)cc3)n3c2CCCCC3)C1 (centres undefined),39,56*,0,/
O=C(O)CCC(=O)Nc1ccc(-c2csc(Nc3cccc4ccccc34)n2)cc1,/,/,/,8.8*
COc1ccc(O)c(/C=N/Nc2nc(Nc3ccccc3)nc(-n3nc(C)cc3C)n2)c1,31,35,1,-3

# From PubChem BioAssay
